Data taken from ChEMBL document CHEMBL1131340, “alpha-Substituted malonester amides: tools to define the relationship between ACAT inhibition and adrenal toxicity” (J Med Chem, 1998).

Key:
Rattus norvegicus [1] = experiment: Percent of high density lipoprotein cholesterol was measured in cholesterol fed rat at the dose of 10 mg/kg; assay type: functional
Rattus norvegicus [2] = experiment: Percent of non high density lipoprotein cholesterol measured in cholesterol fed rat at the dose of 10 mg/kg; assay type: functional
[3] = molecular target: T1, Sterol O-acyltransferase 1 (Rattus norvegicus, UniProt O70536); experiment: In vitro Acyl coenzyme A:cholesterol acyltransferase inhibition in hepatic microsomes isolated from cholesterol-fed rats; parameters: species or system Liver
T1 sequence (O70536 whole entry): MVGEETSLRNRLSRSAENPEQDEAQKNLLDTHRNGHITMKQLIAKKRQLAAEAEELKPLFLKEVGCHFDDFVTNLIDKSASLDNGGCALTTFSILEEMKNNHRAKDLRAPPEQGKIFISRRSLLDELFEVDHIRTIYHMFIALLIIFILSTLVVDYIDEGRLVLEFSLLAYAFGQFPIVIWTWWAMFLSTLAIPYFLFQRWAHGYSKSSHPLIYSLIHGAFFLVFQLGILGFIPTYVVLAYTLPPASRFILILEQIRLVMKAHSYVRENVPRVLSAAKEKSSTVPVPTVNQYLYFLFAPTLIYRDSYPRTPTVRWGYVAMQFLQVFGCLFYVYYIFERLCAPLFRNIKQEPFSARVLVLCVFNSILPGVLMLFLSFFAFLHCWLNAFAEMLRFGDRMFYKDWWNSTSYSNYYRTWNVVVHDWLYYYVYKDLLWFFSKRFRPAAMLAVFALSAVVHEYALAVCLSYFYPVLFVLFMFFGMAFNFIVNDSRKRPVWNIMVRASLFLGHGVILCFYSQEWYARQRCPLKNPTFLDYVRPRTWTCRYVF
Summary of the method: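 Hepatic microsomes from cholesterol-fed rats (LAI screen); ACAT inhibition reported as IC50.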

Rattus norvegicus [4] = experiment: Percent change in total cholesterol level in cholic acid (0.5%),cholesterol(1.5%),peanut oil(5.5%) fed rats at 30 mg/kg.; assay type: functional
Summary of the method: (§1)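 Acute screen (APCC) in male Sprague-Dawley rats, 200–225 g. Compound given orally as a suspension in water with carboxymethylcellulose (1.5%) and Tween-20 (0.2%). Rats then ate a high-fat, high-cholesterol PCC meal (peanut oil 5.5%, cholesterol 1.5%, cholic acid 0.5%). Plasma total cholesterol measured and expressed as percent change from controls.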

Rattus norvegicus [5] = experiment: Percent change in total cholesterol level in cholic acid (0.5%),cholesterol(1.5%),peanut oil(5.5%) fed rats at 3 mg/kg.; assay type: functional; summary of the method: as §1
Rattus norvegicus [6] = experiment: Percent of non high density lipoprotein cholesterol measured in cholesterol fed rat at the dose of 30 mg/kg; assay type: functional
Rattus norvegicus [7] = experiment: Percent of high density lipoprotein cholesterol was in cholesterol fed rat at the dose of 30 mg/kg; assay type: functional
Rattus norvegicus [8] = experiment: Percent of high density lipoprotein cholesterol was in cholesterol fed rat at the dose of 10 mg/kg; assay type: functional
Rattus norvegicus [9] = experiment: Percent of total cholesterol was measured in cholesterol fed rat at the dose of 3 mg/kg
[10] = molecular target: T2, Acyl-CoA:cholesterol acyltransferase (Oryctolagus cuniculus) (UniProt Q95214); experiment: Percent inhibition of cholesterol of ACAT by ABIO bioassay at the dose of 25 mg/kg in rabbits.; assay type: functional, organism-based; parameters: dose 25 mg/kg
T2 sequence (whole entry): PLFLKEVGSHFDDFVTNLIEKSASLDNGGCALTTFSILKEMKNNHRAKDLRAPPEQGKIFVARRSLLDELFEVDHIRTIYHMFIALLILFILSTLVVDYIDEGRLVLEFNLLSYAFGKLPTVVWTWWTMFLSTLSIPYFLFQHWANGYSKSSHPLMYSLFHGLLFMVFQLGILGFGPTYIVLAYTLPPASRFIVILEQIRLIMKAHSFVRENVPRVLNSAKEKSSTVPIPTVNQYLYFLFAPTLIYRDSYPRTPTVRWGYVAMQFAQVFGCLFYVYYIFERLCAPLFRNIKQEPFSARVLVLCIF
Summary of the method: (§2)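 Oral bioactivity (ABIO) in male New Zealand White rabbits, 1.2–1.5 kg. Compound given at 25 or 50 mg/kg in the daily meal (3% peanut oil, 3% coconut oil). Plasma extracts incubated with rat liver microsomes and ACAT reaction inhibition expressed as relative percent inhibition.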

Oryctolagus cuniculus [11] = experiment: Plasma drug levels at the dose of 25 mg/kg in rabbit; assay type: functional, organism-based; parameters: dose 25 mg/kg
Summary of the method: (§3)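 Male New Zealand White rabbits, 1.2–1.5 kg, dosed at 25 or 50 mg/kg in the daily meal (3% peanut oil, 3% coconut oil). Blood taken predose and at intervals up to 24 h. Plasma solvent-extracted and assayed by HPLC–UV; limit of quantitation 20 ng/mL.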

Rattus norvegicus [12] = species: Rattus norvegicus; experiment: Percent of non high density lipoprotein cholesterol was measured in cholesterol fed rat by using oleic acid vehicle; assay type: functional
Summary of the method: (§4)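 Chronic PCC rat screen with drug and PCC diet given together for 7 days. Compound dosed either in an aqueous carboxymethylcellulose vehicle (PCC-CMC) or in an oleic acid vehicle (PCC-OA). Change in plasma non-HDL-C measured.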

Rattus norvegicus [13] = experiment: Percent of total cholesterol was measured in cholesterol fed rat at the dose of 30 mg/kg
Rattus norvegicus [14] = species: Rattus norvegicus; experiment: Percent of non high density lipoprotein cholesterol was measured in cholesterol fed rat by using aqueous vehicle; assay type: functional; summary of the method: as §4
Oryctolagus cuniculus [15] = experiment: Plasma drug levels at the dose of 50 mg/kg in rabbit; assay type: functional, organism-based; parameters: dose 50 mg/kg; summary of the method: as §3
[16] = molecular target: T2, Acyl-CoA:cholesterol acyltransferase (Oryctolagus cuniculus); experiment: Percent inhibition of cholesterol of ACAT by ABIO bioassay at the dose of 50 mg/kg in rabbits.; assay type: functional, organism-based; parameters: dose 50 mg/kg; summary of the method: as §2

IC50 [3] [nM] | SMILES | Delta TC (Rattus norvegicus [4]) [%] | Delta TC (Rattus norvegicus [5]) [%] | further results
40 | CCCCCC(C)OC(=O)C(C(=O)Nc1c(C(C)C)cccc1C(C)C)c1ccccc1 (stereo unspecified) | -67 | -61 | Delta HDL-C (Rattus norvegicus [1]): -1%; Delta non HDL-C (Rattus norvegicus [2]): -18%
> 5000 | CCOC(=O)C(C(=O)Nc1c(C(C)C)cccc1C(C)C)c1ccccc1 (stereo unspecified) | -23 |  | 
> 1000 | CCOC(=O)C(F)C(=O)Nc1c(C(C)C)cccc1C(C)C (stereo unspecified) | 1 |  | 
32 | CCCCCCCCCCCCOC(=O)C(F)C(=O)Nc1c(C(C)C)cccc1C(C)C (stereo unspecified) | -36 |  | 
> 1000 | CCOC(=O)C(C)(C)C(=O)Nc1c(C(C)C)cccc1C(C)C | -24 |  | 
50 | CCCCCCCOC(=O)C(C(=O)Nc1c(C(C)C)cccc1C(C)C)c1ccccc1 (stereo unspecified) | -71 | -47 | Of non-HDL-C (Rattus norvegicus [2]): -21%; Of HDL-C (Rattus norvegicus [8]): 2%
> 1000 | CCCOC(=O)C(C(=O)Nc1c(C(C)C)cccc1C(C)C)c1ccccc1 (stereo unspecified) | -20 |  | 
12 | CCCCCCCCCOC(=O)C(C(=O)Nc1c(C(C)C)cccc1C(C)C)c1ccccc1 (stereo unspecified) | -67 | -53 | 

Continued, compound first:

SMILES | IC50 [3] [nM] | Delta TC (Rattus norvegicus [4]) [%] | Delta TC (Rattus norvegicus [5]) [%] | further results
CCCCCCCCCCCCCCOC(=O)C(C(=O)Nc1c(C(C)C)cccc1C(C)C)c1ccccc1 (stereo unspecified) | 16 | -49 |  | Of non-HDL-C (Rattus norvegicus [6]): -57%; Of HDL-C (Rattus norvegicus [7]): 28%
CCCCCCCCCCCCCCCCCCOC(=O)C(C(=O)Nc1c(C(C)C)cccc1C(C)C)c1ccccc1 (stereo unspecified) | 200 | -25 |  | 
CCCCCCCCCCCCC(C)OC(=O)C(C(=O)Nc1c(C(C)C)cccc1C(C)C)c1ccccc1 (stereo unspecified) |  | -61 | -46 | Of non-HDL-C (Rattus norvegicus [6]): -75%; Of HDL-C (Rattus norvegicus [7]): 215%
CCCCCCCCCCCCC(C)OC(=O)C(C(=O)Nc1c(OC)cc(OC)cc1OC)c1ccccc1 (stereo unspecified) | 30 | -59 | -48 | Of non-HDL-C (Rattus norvegicus [6]): -85%; Of HDL-C (Rattus norvegicus [7]): 272%
CCCCCCCCCCCCC(C)(C)OC(=O)C(C(=O)Nc1c(OC)cc(OC)cc1OC)c1ccccc1 (stereo unspecified) | 20 |  |  | 
CCCCCCCCCCCCCCC(C)(C)OC(=O)C(C(=O)Nc1c(C(C)C)cccc1C(C)C)c1ccccc1 (stereo unspecified) | 72 | -37 |  | 
CCCCCCCCCCC(C)OC(=O)C(C(=O)Nc1c(C(C)C)cccc1C(C)C)c1ccccc1 (stereo unspecified) | 13 | -37 |  | Of non-HDL-C (Rattus norvegicus [6]): -64%; Of HDL-C (Rattus norvegicus [7]): 97%
CCCCCCCCCCCCC(C)OC(=O)C(C)(C)C(=O)Nc1c(C(C)C)cccc1C(C)C (stereo unspecified) | 21 |  |  | 
CCCCCCCCCCCCOC(=O)C(C(=O)Nc1c(OC)cc(OC)cc1OC)c1ccccc1 (stereo unspecified) |  | -51 | -51 | Of non-HDL-C (Rattus norvegicus [6]): -71%; Of HDL-C (Rattus norvegicus [7]): 127%
CCCCCCCCCCOC(=O)C(C(=O)Nc1c(C(C)C)cccc1C(C)C)c1ccccc1 (stereo unspecified) | 13 | -58 | -27 | Of non-HDL-C (Rattus norvegicus [2]): 21%; Of HDL-C (Rattus norvegicus [8]): -5%
CCCCCCCCCCCCOC(=O)C(C(=O)Nc1c(C(C)C)cc(C(C)C)cc1C(C)C)c1ccccn1 (stereo unspecified) | 180 | -9 |  | 
CCCCCCCCCCCCC(C)(C)OC(=O)C(C(=O)Nc1c(C(C)C)cccc1C(C)C)c1ccccc1 (stereo unspecified) | 12 | -26 |  | 
CCCCCCCCCCCCOC(=O)C(C(=O)Nc1c(C(C)C)cc(C(C)C)cc1C(C)C)c1ccccc1 (stereo unspecified) | 56 | -21 |  | 
CCCCC(C)(C)OC(=O)C(C(=O)Nc1c(C(C)C)cccc1C(C)C)c1ccccc1 (stereo unspecified) |  | -72 | -65 | 
CCCCCCCCCCCCCCCCOC(=O)C(C(=O)Nc1c(C(C)C)cccc1C(C)C)c1ccccc1 (stereo unspecified) |  | -26 |  | 
CCCCCCCCCCCCOC(=O)C(C(=O)Nc1c(C(C)C)cccc1C(C)C)c1ccccn1 (stereo unspecified) | 8 | -43 |  | 
CCCCCCCCOC(=O)C(C(=O)Nc1c(C(C)C)cccc1C(C)C)c1ccccc1 (stereo unspecified) |  | -56 | -46 | 
CCCCCCCCCCCCOC(=O)C(C(=O)Nc1c(C(C)C)cccc1C(C)C)c1ccccc1 (stereo unspecified) | 10 | -63 | -29 | TC (Rattus norvegicus [9]): -29%; inhibition [10]: 99%; Plasma level (Oryctolagus cuniculus [11]): 131 ng/mL; Of non-HDL-C (Rattus norvegicus [6]): -80%; Non-HDL-C (Rattus norvegicus [12]): -54%; TC (Rattus norvegicus [13]): -63%; Non-HDL-C (Rattus norvegicus [14]): -54%; Plasma level (Oryctolagus cuniculus [15]): 140 ng/mL; inhibition [16]: 100%; Of HDL-C (Rattus norvegicus [7]): 148%
